Experimental data taken from ChEMBL document CHEMBL5223075, “Discovery of thienothiazolocarboxamide analogues as novel anti-tubercular agent” (Bioorg Med Chem, 2020).
≈ marks a conversion by molar mass, not a printed value. Calls of active or inactive are those of the source. No cut-off for these calls is given here.

Experiments:
[1] = Genotoxicity in Salmonella typhimurium TA98 in the presence of S9 fraction by Ames mutagenicity test; type: toxicity, subcellular; details: salmonella enterica subsp. enterica serovar typhimurium
[2] = Solubility of the compound at pH 7.4; type: physicochemical; details: buffer
[3] = Genotoxicity in Salmonella typhimurium TA100 in the presence of S9 fraction by Ames mutagenicity test; type: toxicity, subcellular; details: salmonella enterica subsp. enterica serovar typhimurium
[4] = Drug concentration in BALB/c mouse plasma at 10 mg/kg, po by LC-MS analysis; type: ADME, organism-based; details: in vivo
Outline: (§1)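 Female BALB/c mice, 6-8 weeks old. Dosed i.v. at 2 or 3 mg/kg, or orally at 10 mg/kg. Vehicles varied by compound: DMSO/Captisol, DMSO/PEG400/SBE-b-CD, or DMSO/Cremophor EL/Captisol. Blood was held at 4°C within 1 h, then centrifuged at 3200 × g for 10 min at 4°C. Plasma was kept at 4°C, and compound levels were measured by LC-MS.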

[5] = Half-life in BALB/c mouse at 2 mg/kg, iv by LC-MS analysis; type: ADME, organism-based; details: in vivo; outline: as §1
[6] = Ratio of drug concentration in lung to plasma in BALB/c mouse at 10 mg/kg, po by LC-MS analysis; type: ADME, organism-based; outline: as §1
[7] = Volume of distribution at steady state in BALB/c mouse at 2 mg/kg, iv by LC-MS analysis; type: ADME, organism-based; details: in vivo, read-out: Vdss; outline: as §1
A549 = assay: Cytotoxicity against human A549 cells assessed as inhibition of cell growth; type: functional, cell-based
[8] = Half-life in BALB/c mouse at 10 mg/kg, po by LC-MS analysis; type: ADME, organism-based; details: in vivo; outline: as §1
[9] = tested on: Mycobacterium tuberculosis; assay: Antitubercular activity against Mycobacterium tuberculosis H37Rv ATCC 27294 expressing the green fluorescence protein assessed as inhibition of bacterial growth by measuring GFP fluorescence incubated for 5 days by fluorescence based plate reader analysis; type: functional, organism-based; details: H37Rv ATCC 27294, 120 h
Outline: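 H37Rv-GFP was grown 14 days in 7H9/OADC/Tween/glycerol/hygromycin, washed, and seeded at ~3×10^6 CFU/mL. Compounds were given as 10-point 2-fold series starting at 20 or 1 µM, in 1% DMSO final. Plates ran 5 days at 37°C, 5% CO2, with rifampicin 1 µg/mL as positive control. GFP fluorescence was read and IC50 taken from a 4-parameter sigmoid fit.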

[10] = Genotoxicity in Salmonella typhimurium TA98 by Ames mutagenicity test; type: toxicity; details: salmonella enterica subsp. enterica serovar typhimurium
Jurkat = assay: Cytotoxicity against human Jurkat cells assessed as inhibition of cell growth; type: functional, cell-based
[11] = AUClast in BALB/c mouse at 10 mg/kg, po by LC-MS analysis; type: ADME, organism-based; design: dose 10 mg/kg, route po; details: in vivo; outline: as §1
[12] = Clearance in BALB/c mouse at 2 mg/kg, iv by LC-MS analysis; type: ADME, organism-based; details: in vivo; outline: as §1
[13] = Drug concentration in BALB/c mouse lung at 10 mg/kg, po by LC-MS analysis; type: ADME, organism-based; details: in vivo; outline: as §1
[14] = Tmax in BALB/c mouse at 10 mg/kg, po by LC-MS analysis; type: ADME, organism-based; details: in vivo; outline: as §1
[15] = Metabolic stability in human liver microsome assessed as phase II mediated metabolite formation by measuring half-life; type: ADME; details: microsomes
HepG2 = assay: Cytotoxicity against human HepG2 cells assessed as inhibition of cell growth; type: functional, cell-based
[16] = Protein binding in mouse plasma; type: ADME, cell-free; details: read-out: PPB (converted)
[17] = Oral bioavailability in BALB/c mouse at 10 mg/kg by LC-MS analysis; type: ADME, organism-based; details: in vivo; outline: as §1
[18] = Metabolic stability in mouse liver microsome assessed as phase I mediated metabolite formation by measuring half-life; type: ADME; details: microsomes
[19] = Stability in mouse plasma measured after 2 hrs; type: ADME, cell-free; details: read-out: Stability
[20] = Cytotoxicity against HEK293 cells assessed as inhibition of cell growth; type: toxicity, cell-based; details: human
[21] = Metabolic stability in human liver microsome assessed as phase I mediated metabolite formation by measuring half-life; type: ADME; details: microsomes
[22] = tested on: Mycobacterium tuberculosis; assay: Antitubercular activity against Mycobacterium tuberculosis H37Rv ATCC 27294 expressing the green fluorescence protein infected in mouse RAW264.7 cells assessed as inhibition of bacterial growth pre-infected with cell followed by compound addition and measured after 5 days by Hoechst 33342 staining based analysis; type: functional, organism-based; details: H37Rv ATCC 27294, RAW264.7, 120 h
Outline: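 RAW 264.7 cells, passages 2-9, were infected with washed H37Rv-GFP at MOI 20 for 2 h at 37°C with shaking. Cells were washed and plated at 20,000/well over 2-fold compound dilutions for 5 days. Nuclei were stained with 5 µM Hoechst (final) and 3 fields/well imaged. Four parameters (cell count, bacterial area, area per infected cell, infected-cell ratio) were each fitted by 4-parameter sigmoid, and the IC50s averaged.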

[23] = Stability in human plasma measured after 2 hrs; type: ADME, cell-free; details: read-out: Stability
[24] = Protein binding in human plasma; type: ADME, cell-free; details: read-out: PPB (converted)
[25] = tested on: Mycobacterium tuberculosis; assay: Antibacterial activity against Mycobacterium tuberculosis H37Rv ATCC 27294 infected in BALB/c mouse assessed as reduction in bacterial load in lungs at 25 to 100 mg/kg, po administered five times a week for 28 days; type: functional, organism-based; details: dose 25-100 mg/kg, time 28.0 day
Outline: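 Female BALB/c mice, 6-8 weeks old, were infected intranasally with ~300-600 CFU H37Rv, 5 mice per group. Oral gavage began at day 21, 5 days/week for 4 weeks. Lungs were taken a day after the last dose, homogenized in PBS, serially diluted and plated in duplicate on 7H11-OADC agar for 2-5 weeks at 37°C. Detection limit ~2.3 logs. Bonferroni test against vehicle-treated mice.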

[26] = Cmax in BALB/c mouse at 10 mg/kg, po by LC-MS analysis; type: ADME, organism-based; design: dose 10 mg/kg, route po; details: in vivo; outline: as §1
[27] = Metabolic stability in mouse liver microsome assessed as phase II mediated metabolite formation by measuring half-life; type: ADME; details: microsomes
[28] = Solubility of the compound at pH 2.1; type: physicochemical; details: buffer
[29] = Genotoxicity in Salmonella typhimurium TA100 by Ames mutagenicity test; type: toxicity; details: salmonella enterica subsp. enterica serovar typhimurium
[30] = Stability in human plasma measured after 4 hrs; type: ADME, cell-free; details: read-out: Stability
[31] = Stability in mouse plasma measured after 4 hrs; type: ADME, cell-free; details: read-out: Stability

For Cc1nc2cc(NC(=O)c3cc4sc(N5CCC(C(=O)N(C)C)CC5)nc4s3)ccc2o1, the Activity [1] was “Non-Toxic”, the solubility [2] was 1.2 µg/mL (≈ 2.56 µM) and the Activity [3] was “Non-Toxic”. For the same compound, the Cp [4] was 4400 ng/mL, the half-life [5] was 0.92 h and the Kp [6] was 0.7. The Vd [7] was 0.701 L/kg, the IC50 (A549) was over 50 µM and the half-life [8] was 0.99 h. The IC50 [9] was 0.5 µM, the Activity [10] was “Non-Toxic” and the IC50 (Jurkat) was over 50 µM. It also gave an AUC(0-t) [11] of 10000 ng·h/mL, a clearance [12] of 11.8 mL/min/kg and a Ct [13] of 2986 ng/mL. For the same compound, the Tmax [14] was 1 h, the t1/2 [15] was 1.66 h and the IC50 (HepG2) was over 50 µM. It also gave a fraction unbound [16] of 0.036, a bioavailability [17] of 71.2% and a t1/2 [18] of over 1 h. For the same compound, the remaining at 2 h [19] was 95.7%, the IC50 [20] was over 50 µM and the t1/2 [21] was over 1 h. It also gave an IC50 [22] of 0.51 µM, a remaining at 2 h [23] of 86.1% and a fraction unbound [24] of 0.049. The Activity [25] was “inactive”, the Cmax [26] was 7010 ng/mL and the t1/2 [27] was 2.07 h. For the same compound, the solubility [28] was 4 µg/mL (≈ 8.52 µM) and the Activity [29] was “Non-Toxic”.
Cc1nc2cc(NC(=O)c3cc4sc(N(C)CCCO)nc4s3)ccc2o1 gave an IC50 [9] of 1 µM and an IC50 [22] of 0.7 µM.
For COc1ccc(NC(=O)c2cc3sc(N4CCC(F)(F)CC4)nc3s2)cc1, the IC50 [9] was 1.1 µM and the IC50 [22] was 0.33 µM.
COc1ccc(NC(=O)c2cc3sc(N4CCNCC4)nc3s2)cc1 showed an IC50 [9] of 13.7 µM and an IC50 [22] of 2.1 µM.
For O=C(Nc1ccc(Cl)cc1)c1cc2sc(N3CCCCC3)nc2s1, the IC50 [9] was 1.1 µM and the IC50 [22] was 0.11 µM.
Compound COc1ccc(NC(=O)c2cc3sc(N4CCOCC4)nc3s2)cc1 has an IC50 [9] of 1.1 µM, a t1/2 [18] of over 1 h and a t1/2 [21] of 0.96 h. It also gave an IC50 [22] of 0.21 µM.
In the case of Cc1nc2cc(NC(=O)c3cc4sc(N5CCOCC5)nc4s3)ccc2o1, the solubility [2] is reported as 0.82 µg/mL (≈ 2.05 µM), the remaining at 4 h [30] is reported as 86.8% and the half-life [5] is reported as 0.33 h. For the same compound, the Vd [7] was 0.626 L/kg, the IC50 [9] was 0.42 µM and the clearance [12] was 121 mL/min/kg. The t1/2 [15] was over 1 h, the fraction unbound [16] was 0.001 and the t1/2 [18] was over 1 h. It also gave a t1/2 [21] of over 1 h, an IC50 [22] of 0.2 µM and a fraction unbound [24] of 0.012. The Cmax [26] was 313 ng/mL, the remaining at 4 h [31] was 74.7% and the t1/2 [27] was over 1 h. For the same compound, the solubility [28] was 5.3 µg/mL (≈ 13.2 µM).
In the case of COc1ccc(C(=O)Nc2cc3sc(N4CCCCC4)nc3s2)cc1, the IC50 [9] is reported as over 20 µM and the IC50 [22] is reported as over 20 µM.
With COc1ccc(NC(=O)c2cc3sc(N4CCCCC4)nc3s2)cc1 the IC50 [9] was 0.83 µM and the IC50 [22] was 0.17 µM.
Work on Cc1nc2cc(NC(=O)c3cc4sc(N5CCC(O)CC5)nc4s3)ccc2o1 yielded a solubility [2] of 2.4 µg/mL (≈ 5.79 µM), an IC50 [9] of 0.64 µM and a t1/2 [18] of over 1 h. For the same compound, the t1/2 [21] was over 1 h, the IC50 [22] was 0.46 µM and the solubility [28] was 9.7 µg/mL (≈ 23.4 µM).
With COc1ccc(NCc2cc3sc(N4CCCCC4)nc3s2)cc1 the IC50 [9] was over 20 µM and the IC50 [22] was over 20 µM.
O=C(Nc1ccc(-c2ccc(F)nc2)cc1)c1cc2sc(NCCN3CCOCC3)nc2s1 showed a solubility [2] of 1.1 µg/mL (≈ 2.27 µM), an IC50 [9] of 0.61 µM and a t1/2 [18] of 0.76 h. The t1/2 [21] was 0.418 h, the IC50 [22] was 0.1 µM and the solubility [28] was 1.5 µg/mL (≈ 3.1 µM).
Work on O=C(Nc1ccc(-c2ccc(C(F)(F)F)cn2)cc1)c1cc2sc(NCCN3CCOCC3)nc2s1 yielded a solubility [2] of 9.8 µg/mL (≈ 18.4 µM), an IC50 [9] of 4.5 µM and an IC50 [22] of 0.21 µM. It also gave a solubility [28] of 44.3 µg/mL (≈ 83 µM).
In the case of COc1ccc(CNC(=O)c2cc3sc(N4CCCCC4)nc3s2)cc1, the IC50 [9] is reported as over 20 µM and the IC50 [22] is reported as over 20 µM.
With COc1ccc(-c2ccc(NC(=O)c3cc4sc(NCCN5CCOCC5)nc4s3)cc2)nc1 the solubility [2] was 0.2 µg/mL (≈ 0.404 µM), the IC50 [9] was 1.35 µM and the t1/2 [18] was under 0.5 h. The t1/2 [21] was under 0.5 h, the IC50 [22] was 0.19 µM and the solubility [28] was over 50 µg/mL.
